From ChEMBL document CHEMBL1806428, “Design and synthesis of spiro derivatives of parthenin as novel anti-cancer agents” (Eur J Med Chem, 2011)
Active and inactive are the calls of the source. The calls are words filed in the database; no cut-off is given here.

Key:
DU-145 = test: Cytotoxicity against human DU145 cells assessed as cell growth after 48 hrs by sulforhodamine B assay; type: functional, cell-based; settings: Homo sapiens, DU-145, 48 h
In short: (§1)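 Log-phase cells seeded at 10^4/well and allowed to attach for 24 h at 37 °C, 5% CO2. Exposed for 48 h to 0.1–100 (1:10 serial dilutions), four replicate wells per condition. Fixed with cold 50% TCA for 1 h at 4 °C, stained with sulforhodamine B, dye dissolved in Tris, OD read at 540 nm. Blank-subtracted growth expressed relative to untreated cells (100%); IC50 reported.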

SW-620 [1] = test: Cytotoxicity against human SW620 cells assessed as cell growth after 48 hrs by sulforhodamine B assay; type: functional, cell-based; settings: Homo sapiens, SW-620, 48 h; in short: as §1
[2] = Partition coefficient, log P of the compound; type: physicochemical; settings: octanol/water
PC-3 = test: Cytotoxicity against human PC3 cells assessed as cell growth after 48 hrs by sulforhodamine B assay; type: functional, cell-based; settings: Homo sapiens, PC-3, 48 h; in short: as §1
[3] = Antitumor activity against mouse Ehrlich Ascites tumor xenografted in Swiss albino mouse assessed as decrease in tumor weight at 10 mg/kg, ip administered for 9 days (reference value: 1708+/-51.07 mg); type: functional; settings: route intraperitoneal
Mus musculus [4] = test: Toxicity in Swiss albino mouse transplanted with mouse EAC cells assessed as mortality at 50 mg/kg, ip administered for 9 days measured on day 3rd; type: organism-based, Ehrlich; set-up: dose 50 mg/kg, route intraperitoneal; settings: in vivo, 216 h
In short: (§2)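 EAC ascites model: mice of the same sex, 20 ± 3 g, injected intraperitoneally with 1 × 10^7 cells from a donor bearing 8–10 day old ascites tumor (day 0). Randomised the next day, 7 per test group and 10 controls. Doses were suspended in 1% gum acacia and given i.p. for nine consecutive days; controls received saline 0.2 mL i.p. On day 12, ascitic fluid volume and tumor cell count were measured, and % inhibition was calculated from cell number versus control.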

[5] = Antitumor activity against mouse Ehrlich Ascites tumor xenografted in Swiss albino mouse assessed as tumor growth inhibition at 10 mg/kg, ip administered for 9 days measured on day 13; type: functional; settings: route intraperitoneal, read-out: GI
Mus musculus [6] = test: Toxicity in Swiss albino mouse transplanted with EAC cells assessed as mortality at 50 mg/kg, ip administered for 9 days measured on day 2nd; type: organism-based, Ehrlich; set-up: dose 50 mg/kg, route intraperitoneal; settings: in vivo, 216 h; in short: as §2
[7] = Antitumor activity against mouse EAC cells transplanted in Swiss albino mouse assessed as decrease in astic fluid volume at 10 mg/kg, ip administered for 9 days (reference value: 4.57+/-0.39 mL); type: functional, Ehrlich; settings: route intraperitoneal; in short: as §2
[8] = Antitumor activity against mouse EAC cells transplanted in Swiss albino mouse assessed as tumor growth inhibition at 10 mg/kg, ip administered for 9 days (reference value: 4.57+/-0.39 mL); type: functional; settings: Ehrlich, 216 h, route intraperitoneal, read-out: GI; in short: as §2
Ehrlich [9] = test: Antitumor activity against mouse EAC cells transplanted in Swiss albino mouse assessed as decrease in tumor cells in ascetic fluid at 10 mg/kg, ip administered for 9 days (reference value: 4.57+/-0.39 mL); type: functional, organism-based; set-up: dose 10 mg/kg; in short: as §2
Mus musculus [10] = test: Toxicity in Swiss albino mouse transplanted with mouse EAC cells assessed as mortality at 25 mg/kg, ip administered for 9 days measured on day 2nd; type: organism-based, Ehrlich; set-up: dose 25 mg/kg, route intraperitoneal; settings: in vivo, 216 h; in short: as §2
Ehrlich [11] = test: Antitumor activity against mouse EAC cells transplanted in ip dosed Swiss albino mouse assessed as tumor growth inhibition administered for 9 days; type: functional, organism-based; in short: as §2
Mus musculus [12] = test: Toxicity in Swiss albino mouse model of Ehrlich Ascites tumor assessed as mortality at 25 mg/kg, ip administered for 9 days measured on fourth day; type: organism-based; set-up: dose 25 mg/kg, route intraperitoneal; settings: in vivo, 216 h
Mus musculus [13] = test: Toxicity in Swiss albino mouse model of Ehrlich Ascites tumor assessed as mortality at 50 mg/kg, ip administered for 9 days measured on second day; type: organism-based; set-up: dose 50 mg/kg, route intraperitoneal; settings: in vivo, 216 h
Mus musculus [14] = test: Toxicity in Swiss albino mouse transplanted with EAC cells assessed as mortality at 25 mg/kg, ip administered for 9 days measured on day 4th; type: organism-based, Ehrlich; set-up: dose 25 mg/kg, route intraperitoneal; settings: in vivo, 216 h; in short: as §2
Mus musculus [15] = test: Toxicity in ip dosed Swiss albino mouse transplanted with mouse EAC cells assessed as mortality administered for 9 days; type: organism-based, Ehrlich; settings: in vivo, 216 h; in short: as §2
[16] = Antitumor activity against mouse Ehrlich Ascites tumor xenografted in Swiss albino mouse assessed as decrease in tumor weight at 20 mg/kg, ip administered for 9 days (reference value: 1708+/-51.07 mg); type: functional; settings: route intraperitoneal
[17] = Antitumor activity against mouse Ehrlich Ascites tumor xenografted in Swiss albino mouse assessed as tumor growth inhibition at 20 mg/kg, ip administered for 9 days measured on day 13; type: functional; settings: route intraperitoneal, read-out: GI
SW-620 [18] = test: Cell cycle arrest in human SW620 cells assessed as increase in sub-G1 DNA content at 5 uM after 24 hrs using propidium iodide staining by flow cytometry (reference value: 3.45%); type: functional
SW-620 [19] = test: Induction of apoptosis in human SW620 cells assessed as DNA fragmentation at 5 uM after 6 hrs by gel electrophoresis; type: functional, cell-based

Row | Structure (SMILES) | IC50 (DU-145) [µM] | IC50 (SW-620 [1]) [µM] | logP [2] | IC50 (PC-3) [µM] | also measured
1 | C[C@H]1CC[C@@H]2[C@@H](OC(=O)[C@]23CC(c2ccc(F)cc2)=NO3)[C@]2(C)C(=O)C=C[C@@]12O | 13 | 3.6 | 1.57 | 27 | 
2 | COc1ccc(C2=NO[C@]3(C2)C(=O)O[C@@H]2[C@H]3CC[C@H](C)[C@]3(O)C=CC(=O)[C@@]23C)cc1 | 20 | 41 | 1.47 | 35 | 
3 | C=C1C(=O)O[C@@H]2[C@H]1CC[C@H](C)[C@]1(O)C=CC(=O)[C@@]21C [PARTHENIN] | 31.1 | 38.7 |  | 40.3 | Activity [3]: 1542.86 mg; Activity (Mus musculus [4]): Toxic; inhibition in vivo at 10 mg/kg [5]: 9.69%; Activity (Mus musculus [6]): Toxic; Activity [7]: 3.92 mL; inhibition in vivo at 10 mg/kg [8]: 12%; Activity (Ehrlich [9]): Active; Activity (Mus musculus [10]): Toxic; growth inhibition (GI) (Ehrlich [11]): Dose-dependent effect; Activity (Mus musculus [12]): Toxic; Activity (Mus musculus [13]): Toxic; Activity (Mus musculus [14]): Toxic; Activity (Mus musculus [15]): Toxic
4 | COc1ccccc1N1C[C@]12C(=O)O[C@@H]1[C@H]2CC[C@H](C)[C@]2(O)C=CC(=O)[C@@]12C | 27 | 47.3 | 1.41 | 52 | 
5 | Cc1ccc(N2C[C@]23C(=O)O[C@@H]2[C@H]3CC[C@H](C)[C@]3(O)C=CC(=O)[C@@]23C)cc1 | 36 | 32 | 1.83 | 25 | 
6 | Cc1ccc(C2=NO[C@]3(C2)C(=O)O[C@@H]2[C@H]3CC[C@H](C)[C@]3(O)C=CC(=O)[C@@]23C)cc1 | 14 | 2.5 | 1.86 | 14 | 
7 | C[C@H]1CC[C@@H]2[C@@H](OC(=O)[C@]23CN3c2ccccc2)[C@]2(C)C(=O)C=C[C@@]12O | 31.4 | 87.7 | 1.38 | 10.6 | 
8 | C[C@H]1CC[C@@H]2[C@@H](OC(=O)[C@]23CC(c2c(Cl)cccc2Cl)=NO3)[C@]2(C)C(=O)C=C[C@@]12O | 38 | 43 | 2.67 | 56 | 
9 | C[C@H]1CC[C@@H]2[C@@H](OC(=O)[C@]23CN3c2cccc([N+](=O)[O-])c2)[C@]2(C)C(=O)C=C[C@@]12O | 30 | 61 | 1.31 | 10.1 | 
10 | O=c1[nH]cc(F)c(=O)[nH]1 [FLUOROURACIL] |  |  |  |  | Activity [16]: 832.28 mg; inhibition in vivo at 20 mg/kg [17]: 51.3%
11 | C[C@H]1CC[C@@H]2[C@@H](OC(=O)[C@]23CC(c2ccccc2Br)=NO3)[C@]2(C)C(=O)C=C[C@@]12O | 18 | 44 | 2.22 | 51 | 
12 | Cc1cccc(C2=NO[C@]3(C2)C(=O)O[C@@H]2[C@H]3CC[C@H](C)[C@]3(O)C=CC(=O)[C@@]23C)c1 | 28 | 15 | 1.86 | 66.6 | 
13 | C[C@H]1CC[C@@H]2[C@@H](OC(=O)[C@]23CC(c2ccc(C#N)cc2)=NO3)[C@]2(C)C(=O)C=C[C@@]12O | 26 | 53 | 1.17 | 32 | 
14 | COC(=O)c1cccc(N2C[C@]23C(=O)O[C@@H]2[C@H]3CC[C@H](C)[C@]3(O)C=CC(=O)[C@@]23C)c1 | 18.5 | 30 | 1.52 | 10.1 | 
15 | C[C@H]1CC[C@@H]2[C@@H](OC(=O)[C@]23CC(c2ccccc2[N+](=O)[O-])=NO3)[C@]2(C)C(=O)C=C[C@@]12O | 34 | 40 | 1.37 | 37 | 
16 | C[C@H]1CC[C@@H]2[C@@H](OC(=O)[C@]23CC(c2ccccc2Cl)=NO3)[C@]2(C)C(=O)C=C[C@@]12O | 19 | 9 | 2.09 | 12 | 
17 | COc1ccc(N2C[C@]23C(=O)O[C@@H]2[C@H]3CC[C@H](C)[C@]3(O)C=CC(=O)[C@@]23C)cc1 | 78 | 30 | 1.41 | 12 | 
18 | C[C@H]1CC[C@@H]2[C@@H](OC(=O)[C@]23CN3c2ccccc2[N+](=O)[O-])[C@]2(C)C(=O)C=C[C@@]12O | 28 | 33 | 1.31 | 10 | 
19 | C[C@H]1CC[C@@H]2[C@@H](OC(=O)[C@]23CC(c2ccc(Cl)cc2)=NO3)[C@]2(C)C(=O)C=C[C@@]12O | 43 | 51 | 2.09 | 49 | 
20 | Cc1cccc(N2C[C@]23C(=O)O[C@@H]2[C@H]3CC[C@H](C)[C@]3(O)C=CC(=O)[C@@]23C)c1 | 62.5 | 15 | 1.83 | 61.5 | 
21 | C[C@H]1CC[C@@H]2[C@@H](OC(=O)[C@]23CC(c2ccccc2F)=NO3)[C@]2(C)C(=O)C=C[C@@]12O | 24 | 11 | 1.57 | 8.2 | 
22 | C[C@H]1CC[C@@H]2[C@@H](OC(=O)[C@]23CC(c2ccc(O)cc2)=NO3)[C@]2(C)C(=O)C=C[C@@]12O | 93 | 89 | 0.932 | 20 | 
23 | COc1cc(C2=NO[C@]3(C2)C(=O)O[C@@H]2[C@H]3CC[C@H](C)[C@]3(O)C=CC(=O)[C@@]23C)ccc1O | 71 | 88 | 0.75 | 16 | 
24 | C[C@H]1CC[C@@H]2[C@@H](OC(=O)[C@]23CC(c2cccc([N+](=O)[O-])c2)=NO3)[C@]2(C)C(=O)C=C[C@@]12O | 51 | 49 | 1.37 | 55 | 
25 | C[C@H]1CC[C@@H]2[C@@H](OC(=O)[C@]23CN3c2cccc(Cl)c2)[C@]2(C)C(=O)C=C[C@@]12O | 39.5 | 48.4 | 2.03 | 86.1 | 
26 | Cc1ccccc1C1=NO[C@]2(C1)C(=O)O[C@@H]1[C@H]2CC[C@H](C)[C@]2(O)C=CC(=O)[C@@]12C | 12 | 5 | 1.86 | 10 | 
27 | C[C@H]1CC[C@@H]2[C@@H](OC(=O)[C@]23CC(c2ccc([N+](=O)[O-])cc2)=NO3)[C@]2(C)C(=O)C=C[C@@]12O | 7 | 9 | 1.37 | 12 | 
28 | CC[C@@]1(O)C(=O)OCc2c1cc1n(c2=O)Cc2cc3ccccc3nc2-1 [CAMPTOTHECIN] |  |  |  |  | Activity (SW-620 [18]): 60%; Activity (SW-620 [19]): Active
